# Assay outcomes: PubChem, several laboratories
# Shown are actives, neighbours in structure and some others; about 1.9% of the full set was active somewhere.
# LEDGF integ inh: blockers of LEDGF/p75-dependent integrase strand transfer – biochemical, TR-FRET, high throughput, primary screen. TR-FRET IN-LEDGF/p75 DNA integration, Eu/Cy5. inhibition, % at 3.7 µM. hit rate 0.64% among 370,000;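 active = inhibition above the screen-wide mean plus 3 SD, cut at about 13% in these data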;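 also: signal is the Cy5 over europium emission ratio at 671 and 618 nm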
# UHRF1 binding: UHRF1 methylated DNA binding inhibitors, primary screen, counter-screen for MBD2 inhibitor project, biochemical, TR-FRET, human UHRF1, single concentration. E3 ubiquitin-protein ligase UHRF1 (Homo sapiens), Q96T88. UHRF1 binding to methylated oligo. inhibition, % at 4.4 µM. hit rate 0.75% among 370,000. AID 687016, 2013; in the data active = inhibition above about 21%;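 also: UHRF1 SRA domain binding a hemimethylated CpG hairpin DNA probe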
# NSD2 HMT inh: NSD2 histone methyltransferase inhibitors, primary screen, biochemical, AlphaScreen, single concentration, set 2. NSD2 peptide methylation, 120 min. inhibition, % at 12.5 µM. hit rate 0.54% among 310,000. AID 743445, 2014; in the data active = inhibition above about 50%
# Casp6 inh: human caspase-6 inhibitors, primary screen, biochemical, VEID-R110 fluorescence, single point, set 2; P55212; inhibition, % at 12.5 µM; AID 686996, 2013; hit rate 0.53% among 350,000; purified caspase-6, Z-VEID-R110 cleavage fluorescence;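 active = mean inhibition across replicates at least about 35%, with every replicate also reaching that limit, limit read from the data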
# TDP2 absorb: human TDP2 enzyme inhibitors, primary screen, biochemical, epi absorbance, recombinant enzyme; Tyrosyl-DNA phosphodiesterase 2 (Homo sapiens), O95551; T5PNP hydrolysis, p-nitrophenol absorbance 415 nm; inhibition, % at 12.8 µM; hit rate 0.34% among 370,000;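 active = inhibition above the mean of all tested compounds plus 3 SD, set per campaign, cut at about 25% in these data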
#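 System – recombinant human TDP2 · Quantity – TDP2 enzyme at 120 nM final · Doses – single concentration, 12.8 µM nominal, with 1% DMSO · Incubation – 2 h at 37 °C · Measured by – epi absorbance of p-nitrophenol freed from T5PNP by hydrolysis · Read-out – % inhibition relative to enzyme-containing and enzyme-free wells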
# MBD2 inh: inhibitors of MBD2 binding to methylated DNA, primary screen, biochemical, TR-FRET, DNA-binding domain, human; Methyl-CpG-binding domain protein 2 (Homo sapiens), Q9UBB5; MBD2 binding to methylated oligonucleotide; inhibition, % at 4.4 µM; hit rate 0.31% among 370,000; AID 686964, 2013; in the data active = inhibition above about 13%
# Target sequence (Q9UBB5 whole entry, looked up, the tested form may be a part): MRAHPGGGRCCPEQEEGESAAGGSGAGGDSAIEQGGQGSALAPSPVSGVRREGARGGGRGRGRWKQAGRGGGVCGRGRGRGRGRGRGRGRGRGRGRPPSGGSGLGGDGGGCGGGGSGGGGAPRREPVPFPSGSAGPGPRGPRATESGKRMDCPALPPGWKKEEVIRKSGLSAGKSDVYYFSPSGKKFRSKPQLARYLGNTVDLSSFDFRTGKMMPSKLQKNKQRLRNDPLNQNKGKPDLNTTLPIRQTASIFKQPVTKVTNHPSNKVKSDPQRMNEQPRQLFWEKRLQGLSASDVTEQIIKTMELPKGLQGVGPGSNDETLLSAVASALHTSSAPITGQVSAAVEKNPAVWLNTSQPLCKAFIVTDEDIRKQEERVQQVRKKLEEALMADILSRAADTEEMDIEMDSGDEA
# TDP2 inh conf: human TDP2 enzyme inhibitors, retest, confirmation, biochemical, epi absorbance, recombinant enzyme; shares compounds with TDP2 absorb; absorbance read-out; inhibition, % at 12.8 µM; hit rate 22% among 1,100; AID 743263, 2014; in the data active = inhibition above about 25%
# Hits are given with their value; i = inactive; nt = no result shown.
SMILES,LEDGF integ inh,UHRF1 binding,NSD2 HMT inh,Casp6 inh,TDP2 absorb,MBD2 inh,TDP2 inh conf
Cc1cc(=O)[nH]c(SCC(=O)Nc2cccc3ccccc23)c1C#N,nt,nt,i,i,nt,nt,nt
COCCn1c(N)c(C#N)c2nc3ccccc3nc21,i,i,i,nt,29.9,i,i
CC(=O)c1ccc2c(c1)C1C=CCC1C(c1ccncc1)N2 (configuration not stated),i,i,i,nt,31.9,i,i
Cc1ccc(NC(=O)c2ccc(CSc3ccccn3)cc2)cc1,i,i,i,nt,i,i,nt
Cc1ccc(/C=C/C(=O)Nc2nccs2)o1,i,i,i,i,26,i,i
O=C(Nc1c(-c2ccc3c(c2)OCO3)[nH][nH]c1=O)c1ccccc1,i,i,nt,45,68,i,71
Cc1ccc(NC2=C(NC(=O)c3ccccc3)C(=O)c3ccccc3C2=O)cc1Cl,i,i,i,nt,29,i,i
C[C@@H]1CN([C@@H](C)CO)C(=O)c2cc(C#C[C@@H](C)O)cnc2O[C@H]1CN(C)Cc1ccccn1,nt,nt,nt,i,nt,nt,nt
Cc1ccc(S(=O)(=O)Nc2cc(C)c(O)cc2C)cc1,i,i,i,nt,i,i,nt
Cc1ccc2nc(-c3ccc4c(c3)OCCO4)cn2c1,i,i,i,i,i,i,nt
COc1ccc(-n2nnnc2SCC(=O)c2ccc(O)c(O)c2)cc1,i,i,i,nt,i,i,nt
O=C(CN1CCCC1)Nc1ccc2c(c1)CCC2,i,i,i,i,27.8,i,i
Cc1cc(C)c(C(N)=O)c(Nc2cccc3ccccc23)n1,i,i,i,nt,25,i,i
COc1ccc2c3c(n(C)c2c1)[C@H](CO)N(C(=O)c1ccncc1)CC31CN(CC2CC2)C1,nt,nt,nt,i,nt,nt,nt
Cc1ccccc1OCCC(=O)OCC(=O)c1c(N)n(CC(C)C)c(=O)n(C)c1=O,i,i,i,i,29.4,i,i
CCC(CO)Oc1cc(NC(=O)c2cccc(OC)c2)c2ncn(C(C)C)c2c1 (configuration not stated),i,i,nt,i,26.3,i,30.6
CN1C(=O)c2cc(NC(=O)c3ccccc3Cl)ccc2OC[C@H]2O[C@H](CC(=O)NCC(F)(F)F)CC[C@@H]21,nt,nt,nt,i,nt,nt,nt
CC(=O)Nc1ccc(S(=O)(=O)Nc2cccc(-n3cnnn3)c2)cc1,i,i,i,i,i,i,nt
COc1cc(N(C(C)=O)c2ccc(O)cc2)c2ncccc2c1,i,i,i,i,i,i,nt
CC(C)CCNC(=O)[C@H](Cc1ccccc1)N1Cc2ccccc2C1=O,i,i,i,i,34.3,i,i
O=S(=O)(Nc1c(O)ccc2ccccc12)c1ccc(F)cc1,i,i,i,i,24.9,i,i
Cc1nonc1NC(=O)CSc1nc(CCC2CCCC2)nc2ccccc12,i,i,i,i,25.0,i,i
O=C1CC(=O)Nc2cc(S(=O)(=O)Nc3cccc(C(F)(F)F)c3)ccc2N1,i,i,i,i,i,i,nt
COc1ccc(S(=O)(=O)N2CCC(C(=O)NCc3ccncc3)CC2)cc1,i,i,i,i,26,i,i
COc1cccc(S(=O)(=O)N[C@H]2CC[C@@H](CCN)O[C@@H]2CO)c1,nt,nt,nt,i,nt,nt,nt
C[C@H](CO)N1C[C@H](C)[C@H](CN(C)C(=O)Nc2ccccc2)Oc2ncc(-c3ccc(C#N)cc3)cc2C1=O,nt,nt,nt,i,nt,nt,nt
CC(C)c1ccc(NC(=O)/C(C#N)=C/c2ccncc2)cc1,i,i,i,i,24.5,i,i
CC(C)C#Cc1cnc2c(c1)C(=O)N([C@@H](C)CO)C[C@H](C)[C@@H](CN(C)Cc1ccccc1)O2,nt,nt,nt,i,nt,nt,nt
